Measured values reported in the RNAGym collection of RNA variant scans (doi:10.1126/science.aae0568).
Variants at the floor of the assay were thinned out.

B1: tRNA (parent)
chain: GUUCCGUUGGCGUAAUGGUAACGCGUCUCCCUCCUAAGGAGAAGACUGCGGGUUCGAGUCCCGUACGGAACG

Variants of: B1
Test: yeast fitness relative to wild type (ratio to wild type); higher = fitter; tRNA-Arg(CCU), competitive growth, 37 C, YPD
Method in brief: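 Gene amplicons from the start population and from each of six end populations were read by 100-nucleotide paired-end sequencing. Those end populations came from pooled Saccharomyces cerevisiae strains carrying tRNA-Arg(CCU) gene variants at the native locus, competed in YPD at 37°C for 24 hours. Fitness relative to wild type was worked out from changes in genotype frequencies. Genotypes needed ≥ 100 starting reads, and estimates < 0.5 were set to 0.5.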

Going from GUUCCGUUGGCGUAAUGCUAAUGCGUCUCCAUCCUAAGGAGAAGACUGCGGGUUCGAGUCGCGUACGGAACG [G18C C22U C31A C61G] to GUUCCGUUGGCGUAAUGCUAAUGCGUCUACCUCCUAAGGAGGAGACUGCGGGUUCGAGUCCCGUACGGAACG [G18C C22U C29A A42G], the yeast fitness rises from ≤ 0.5 to 0.541.

GUUCCGUUGGCGUAAUGCUAACGCGUCUUCCUCCUAAGAAGAAGACUGUGGGUUCCAGUCCCGUACGGAACG [G18C C29U G39A C49U G56C] and GUUCCGUUGGCGUAAUGCUAACGAGUCUCCCUCCUAAGGAGAAGACUGCGGGUUCGAGUCCCGUACGGAACG [G18C C24A] cannot be ordered by yeast fitness: ≤ 0.5 for the first, ≤ 0.5 for the second.

First: GUUCCGUUGGCGUAAUGCUAACGUGUCUCCCUCCUAAGGAGAAGACUGCGGGUUCGAGUCCCGUACGGAACG [G18C C24U]
Second: GUUCCGUUGGCGUAAUGCUAACGCGUAUCCCUCCUAAGGAGAAGACUGCGGGUUUGAGUCCCCUACGGAACG [G18C C27A C55U G63C]
The yeast fitness of the first is higher: 0.641 for the first, ≤ 0.5 for the second.

Compared with GUUCCGUUGGCGUAAUGCUAACGCGUCUGCCUCCUAAGGAGAAGGCUGCGGGUUCGAGUCCCGUAUGGCACG [G18C C29G A45G C66U A69C], GUUCCGUUGGCGUAAUGCUAACGCGUUUCCCUCCUAAACAGAAGACUGCGGGUUCGAGUCCCGUACGGAACG [G18C C27U G38A G39C] is higher in yeast fitness: ≤ 0.5 for the first, 0.521 for the second.

First: GUUCCGUUGGCGUAAUGCUAACGCGUAUCCCUCCUAAGGAGAAGACUGCGGGUUCGAGUCCCGUACGGAACG [G18C C27A]
Second: GUUCCGUUGGCGUAAUGCUAACGCGUGUCCCUCCUAAGGAGAAGACUGCGGGUUCGAGUCCCGUACGGAACG [G18C C27G]
The yeast fitness of the first is lower: 0.555 for the first, 0.61 for the second.

Going from GUUCCGUUGGCGUAAUGCUAACGCGUUUCCCUCCUAAGGAGAAGACUGCGGGUUCGAGUCCCGUACGGAACG [G18C C27U] to GUUCCGUUGGCGUAAUGCUAACGUGUCUCCCUCCUAAGGUGAAGACUGCGGGUUUGAGACCCGUACGGAACG [G18C C24U A40U C55U U59A], the yeast fitness falls from 0.71 to 0.501.

Going from GUUCCGUUGGCGUAAUGCUAACGCGUCUGCGUCCUAAGGAGAAGACUGCGGGUUCGCGUCCCGUACGGAACG [G18C C29G C31G A57C] to GUUCCGUUGGCGUAAUGCUAACGCGUCUUCCUCUUAAGGAGAAGACUGCGGGUUCGACUCCCGUACGGAACG [G18C C29U C34U G58C], the yeast fitness falls from 0.549 to ≤ 0.5.

Compared with GUUCCGUUGGCGUAAUGCUAACGCGUGCCCCUCCUAAGGAGAAGACCGCGGGUUCGAGACCCGUGCGGAACG [G18C C27G U28C U47C U59A A65G], GUUCCGUUGGCGUAAUGCUAACGCGUUUCCCUCCUAAGGAGAAGACUGCGGGUUCGAGUCCCGUACGGCACG [G18C C27U A69C] is lower in yeast fitness: 0.61 for the first, 0.502 for the second.

GUUCCGUUGGCGUAAUGCUAACGCGUCUGCCUCCUAAGGAGAAGACCGCGGGUUCGAGUCCCGUACGGAACG [G18C C29G U47C] and GUUCCGUUGGCGUAAUGCUAACGGGUCUCCCUCUUAAGGAGAAGACUGAGGGUUCGAGUCCCGUACGGAACG [G18C C24G C34U C49A] cannot be ordered by yeast fitness: ≤ 0.5 for the first, ≤ 0.5 for the second.

Going from GUUCCGUUGGCGUAAUGCUAACGAGUCUCCCCCCUAAGGAGAAGACUGCGGGUUCGAGUCCCGUACGGAACG [G18C C24A U32C] to GUUCCGUUGGCGUAAUGCUAAUGCGUCUCCCUCCUAAGGAGAAGACUGCGGGUUCGAGUCUCGUACGGAACG [G18C C22U C61U], the yeast fitness falls from 0.55 to ≤ 0.5.

GUUCCGUUGGCGUAAUGCUAACGCGUCUUCCUCCUAAGGAGAAGACUGGGGGUUCGAGUCCCGUACGGAACG [G18C C29U C49G] and GUUCCGUUGGCGUAAUGCUAACGCGUCUUCCUCCUAGGGAGAAGACUGCGGGUUCGAGUCCCGUACGGAACG [G18C C29U A37G] cannot be ordered by yeast fitness: ≤ 0.5 for the first, ≤ 0.5 for the second.

Going from GUUCCGUUGGCGUAAUGCUAAUGCGUCUCCCUCCUAAGGAGAAGACUGCGGGUUCGAGUCCCGUACGGAACG [G18C C22U] to GUUCCGUUGGCGUAAUGCUAACGCGUUUCCCUCCUAAGGAGAAGACUGCGGGUUCGAGUCCGAUAGGGGACG [G18C C27U C62G G63A C66G A69G], the yeast fitness falls from 0.558 to ≤ 0.5.

GUUCCGUUGGCGUAAUGCUAACGCGUGUCCCUCCUAAGGAGAAGAAUGCGGGUUCGAAACCCGUACGGAACG [G18C C27G C46A G58A U59A] and GUUCCGUUGGCGUAAUGCUAAUGCGGCUCGCUCCUAAGGAGAAGACUGCGGGUUGGAGUCCCGUAAGGAACG [G18C C22U U26G C30G C55G C66A] cannot be ordered by yeast fitness: ≤ 0.5 for the first, ≤ 0.5 for the second.

GUUCCGUUGGCGUAAUGCUAAGGCGUCUCCCUCCUAAGGAGAAGACUGCGGGUUAGAGUCCCGUACGGAUCG [G18C C22G C55A A70U] and GUUCCGUUGGCGUAAUGCUAAGGCGUCUCCCUCCUAAGAAGAAGACUGCGGGUUCGAGUCCCGUACGGAACG [G18C C22G G39A] cannot be ordered by yeast fitness: ≤ 0.5 for the first, ≤ 0.5 for the second.

First: GUUCCGUUGGCGUAAUGCUAACGGGUCUCCCUCCUAAGGAGAAGACUGCGGGUUCGAGUCCCGUACGGAGCG [G18C C24G A70G]
Second: GUUCCGUUGGCGUAAUGCUAACGCGUUUCCCUCCUAAGGAGAAGACUGCGGGUUGGAGUCCCGUACGGAACG [G18C C27U C55G]
The yeast fitness of the first is lower: ≤ 0.5 for the first, 0.67 for the second.

GUUCCGUUGGCGUAAUGCUAACGUGUCUCCCUCCUAAGGAGACGAUUGCGGGUUCGAGUCCCCUAUGGAACG [G18C C24U A43C C46U G63C C66U] and GUUCCGUUGGCGUAAUGCUAACGCGUCUUCCUCCUAAGGAGAAGACUGCGGGUUCGAGUCCCGUACGGCACG [G18C C29U A69C] cannot be ordered by yeast fitness: ≤ 0.5 for the first, ≤ 0.5 for the second.

First: GUUCCGUUGGCGUAAUGCUAACGCGUCUUCCUCCUAAGGAGAAGAUUGCGGGUUCGGGUCCCGUACGGAACG [G18C C29U C46U A57G]
Second: GUUCCGUUGGCGUAAUGCUAAUGCGUCUCCCUCGUAAGGAGAUGACUGCGGGUUCGAGUCCCGUACGGAACG [G18C C22U C34G A43U]
The yeast fitness of the first is higher: 0.636 for the first, ≤ 0.5 for the second.

GUUCCGUUGGCGUAAUGCUAACGGGUCUCCCUCCUCACGAGAAGACCGCGGGUUCGACUCCCGUACGGAACG [G18C C24G A36C G38C U47C G58C] and GUUCCGUUGGCGUAAUGCUAACGUGUCUCCCUCCUAAGGUGAAGACUGCGGGUUCAAGUCCCGUGUGGAACG [G18C C24U A40U G56A A65G C66U] cannot be ordered by yeast fitness: ≤ 0.5 for the first, ≤ 0.5 for the second.

GUUCCGUUGGCGUAAUGCUAACGCGUAACCCUCCUAAGGAGUAGACUGCGGGUUCGAGUCCCGUACGGAACG [G18C C27A U28A A42U] and GUUCCGUUGGCGUAAUGCUAACGGGUCUCCCUCCUAAGGAGAAGACUGGGGGUUCGAGUCUCGUACGGAACG [G18C C24G C49G C61U] cannot be ordered by yeast fitness: ≤ 0.5 for the first, ≤ 0.5 for the second.
